Experimental data published in ChEMBL document CHEMBL1765001, “Synthesis and pharmacological evaluation of thieno[2,3-b]pyridine derivatives as novel c-Src inhibitors” (Bioorg Med Chem, 2011).
The source made the active and inactive calls. The rule behind the calls is not given here.

Columns and labels:
[1] = target: T1, Proto-oncogene tyrosine-protein kinase Src (Homo sapiens, UniProt P12931); test: Inhibition of c-SRC assessed as residual activity using KVEKIGEGYYGVVYK as peptide substrate after 20 mins by scintillation counting
T1 sequence (P12931 2-536 limits assumed): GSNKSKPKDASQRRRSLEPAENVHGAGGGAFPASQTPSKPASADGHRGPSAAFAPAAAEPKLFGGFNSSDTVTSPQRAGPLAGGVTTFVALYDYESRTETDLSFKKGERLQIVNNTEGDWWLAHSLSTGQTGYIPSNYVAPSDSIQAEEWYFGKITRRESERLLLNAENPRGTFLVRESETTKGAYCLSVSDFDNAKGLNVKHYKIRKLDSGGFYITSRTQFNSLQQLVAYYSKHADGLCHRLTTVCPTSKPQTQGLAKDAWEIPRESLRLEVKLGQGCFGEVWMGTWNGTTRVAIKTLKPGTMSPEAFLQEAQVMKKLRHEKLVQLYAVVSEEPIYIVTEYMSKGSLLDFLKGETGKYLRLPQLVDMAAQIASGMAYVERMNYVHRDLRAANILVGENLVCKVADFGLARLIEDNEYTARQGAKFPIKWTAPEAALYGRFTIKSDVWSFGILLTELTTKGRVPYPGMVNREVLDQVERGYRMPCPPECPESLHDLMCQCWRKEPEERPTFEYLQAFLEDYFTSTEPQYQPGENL
Method in brief: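 Radiometric kinase assay: Src kinase ([…] stock diluted to 200 nM in kinase buffer) with peptide substrate (370 µM stock) and inhibitor from 10% DMSO dilution, in buffer with MgCl2, EDTA, DTT; started with 40 µM ATP plus 33P-γ-ATP, 20 min at 30 °C; stopped with 0.85% orthophosphoric acid, phosphocellulose filter capture, scintillation count. IC50 from sigmoidal variable-slope fit of mean data, at least two determinations; DMSO negative control.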

[2] = target: T1, Proto-oncogene tyrosine-protein kinase Src; test: Inhibition of c-SRC in EGF-stimulated human A431 cells assessed as phosphorylated STAT3 level by Western blot assay; assay type: cell-based; details: A-431
Method in brief: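 A431 epidermoid carcinoma cells starved overnight, stimulated 10 min with EGF (100 ng/ml), lysed in 2X Laemmli buffer; phospho-STAT3 detected with anti-pTyr705 antibody, total STAT3 on a separate blot; pSTAT3/total STAT3 ratio by densitometry of X-ray films. DMSO with EGF set as 100% phosphorylation; 4-anilinoquinoline-3-carbonitrile positive control.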

[3] = target: T1, Proto-oncogene tyrosine-protein kinase Src; test: Inhibition of c-SRC in human HCT116 cells assessed as phosphorylated FAK level after 5 hrs by Western blot assay; assay type: cell-based; details: HCT-116
Method in brief: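 HCT116 colon carcinoma cells seeded overnight, serum-starved, treated with inhibitors 5 h at 3 and 10 µM final; lysed in 2X Laemmli buffer, gradient SDS-PAGE, PVDF transfer. Phospho-FAK by anti-pTyr861, total FAK on separate blot; ratio by film densitometry.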

Fibroblast = test: Antitumor activity against Src-transformed fibroblasts xenograft model assessed as tumor growth inhibition at 50 mg/kg, ip after 7 days; assay type: functional, organism-based; design: dose 50 mg/kg
[4] = target: T1, Proto-oncogene tyrosine-protein kinase Src

Row | IC50 [1] | Activity [3] | Compound | further results
1 | 0.769 µM | – | Cc1cc(C)c2c(N)c(C(=O)N/N=C/c3cncn3C)sc2n1 | Activity [2]: > 10 µM
2 | 0.23 µM | > 10 µM | Cc1cc(NCCN(C)C)nc2sc(C(=O)N/N=C/c3cccc4ccccc34)c(N)c12 | –
3 | 2.08 µM | – | CCCc1cc2c(N)c(C(=O)N/N=C/c3cccn3C)sc2nc1NCCN(C)C | –
4 | 0.246 µM | 10 µM | Cc1cc(NCCN(C)C)nc2sc(C(=O)N/N=C/c3cccn3C)c(N)c12 | –
5 | 0.063 µM | 10 µM | CCCc1cc(NCCN(C)C)nc2sc(C(=O)N/N=C/c3cccn3C)c(N)c12 | –
6 | 0.84 µM | – | Cc1cc(C)c2c(N)c(C(=O)N/N=C/c3cccn3C)sc2n1 | –
7 | – | – | COc1cc(Nc2c(C#N)cnc3cc4cc(OCCN5CCOCC5)c(OC)cc4cc23)c(Cl)cc1Cl | Activity (Fibroblast): Active
8 | > 10 µM | – | Nc1c(C(=O)N/N=C/c2cccc3ccccc23)sc2ncccc12 | –
9 | 0.032 µM | 3 µM | CN(C)CCNc1cc(-c2ccccc2)c2c(N)c(C(=O)N/N=C/c3cncn3C)sc2n1 | –
10 | 0.33 µM | > 10 µM | Cc1cc(C(F)(F)F)nc2sc(C(=O)N/N=C/c3cncn3C)c(N)c12 | –
11 | 0.04 µM | 3 µM | CN(C)CCNc1cc(Cc2ccccc2)c2c(N)c(C(=O)N/N=C/c3cccn3C)sc2n1 | –
12 | 0.269 µM | – | Cc1cc(C)c2c(N)c(C(=O)N/N=C/c3cccc4ccccc34)sc2n1 | Activity [2]: 10 µM
13 | – | – | O=C(Cc1ccc(-c2ccc(OCCN3CCOCC3)cc2)cn1)NCc1ccccc1 [TIRBANIBULIN] | IC50 [4]: 0.02 µM
14 | 0.107 µM | 3 µM | CN(C)CCNc1cc(-c2ccccc2)c2c(N)c(C(=O)N/N=C/c3cccc4ccccc34)sc2n1 | –
15 | > 10 µM | – | Cc1cc(C)c2c(N)c(C(=O)N/N=C/c3cccn3CCN(C)C)sc2n1 | –
16 | 0.068 µM | 3 µM | CN(C)CCNc1cc(-c2ccccc2)c2c(N)c(C(=O)N/N=C/c3cccn3C)sc2n1 | –
17 | 1.34 µM | – | Cc1cc(C(F)(F)F)nc2sc(C(=O)N/N=C/c3cccc4ccccc34)c(N)c12 | –
18 | 1.3 µM | – | Cn1cncc1/C=N/NC(=O)c1sc2ncccc2c1N | –
19 | 3.87 µM | – | CN(C)CCNc1nc2sc(C(=O)N/N=C/c3cccn3C)c(N)c2cc1Cc1ccccc1 | –
